# Laboratory results published in ChEMBL document CHEMBL5724801, “EUbOPEN Chemogenomics Library - Multiplex” (2024).
# “And” between values parts separate entries of the source, which are not always exact repeats. Identical values can stand only once.
# System: HEK-293T
# Experiment: Multiplex assay against HEK293T
# Format: toxicity, cell-based
# Details: human
# Procedure, shortened: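 Live cells were stained at seeding with Hoechst33342, BioTracker Green Microtubule Cytoskeleton Dye, MitoTracker Red and Annexin V Alexa Fluor 680. Following compound addition, they were imaged on a CQ1 microscope at 37°C and 5% CO2 and gated by CellPathfinder machine learning into Hoechst high-intensity objects or normal cells, with normal cells split into healthy, pyknosed or fragmented nuclei and pyknosed cells into mitotic or apoptotic. Tubulin, mitochondrial-mass and membrane-permeability phenotypes are per cents of healthy-nucleus cells.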
# [1] = 12 h, 1 µM, compound concentration 1 uM
# [2] = 12 h, 10 µM, compound concentration 10 uM
# [3] = 24 h, 1 µM, compound concentration 1 uM
# [4] = 24 h, 10 µM, compound concentration 10 uM
# [5] = 48 h, 1 µM, compound concentration 1 uM
# [6] = 48 h, 10 µM, compound concentration 10 uM
compound,measurement,setting,value
O=C1NCc2ccc3c(-c4cccc(Cl)c4)c[nH]c3c21,Population Apoptotic (%),[1],9.74% and 10.57%
same,Population Fragmented Nuclei (%),[1],0.72% and 0.69%
same,Population Hoechst High Intensity Objects (%),[1],0.36% and 0%
same,Population Membrane Permeable-Phenotype (%),[1],0%
same,Population Mitochondria Different-Phenotype (%),[1],41.8% and 23.81%
same,Population Mitotic Cells (%),[1],90.26% and 89.43%
same,Population Normal (%),[1],99.64% and 100%
same,Population Pyknosed Nuclei (%),[1],55.4% and 84.83%
same,Total Cell Count,[1],279 and 145
same,Population Apoptotic (%),[2],21.19% and 16.81%
same,Population Fragmented Nuclei (%),[2],1.88% and 2.24%
same,Population Healthy Nuclei (%),[2],27.23% and 13.43%
same,Population Hoechst High Intensity Objects (%),[2],0.47% and 4.29%
same,Population Membrane Permeable-Phenotype (%),[2],0%
same,Population Mitotic Cells (%),[2],78.81% and 83.19%
same,Population Normal (%),[2],99.53% and 95.71%
same,Population Pyknosed Nuclei (%),[2],70.89% and 84.33%
same,Population Tubulin-Different-Phenotype (%),[2],5.17% and 11.11%
same,Total Cell Count,[2],214 and 140
same,Population Apoptotic (%),[3],26.79% and 11.65%
same,Population Fragmented Nuclei (%),[3],3.63% and 0.67%
same,Population Healthy Nuclei (%),[3],59.41% and 30.2%
same,Population Hoechst High Intensity Objects (%),[3],0%
same,Population Membrane Permeable-Phenotype (%),[3],0%
same,Population Mitotic Cells (%),[3],73.21% and 88.35%
same,Population Normal (%),[3],100%
same,Population Pyknosed Nuclei (%),[3],36.96% and 69.13%
same,Population Tubulin-Different-Phenotype (%),[3],7.78% and 8.89%
same,Total Cell Count,[3],303 and 149
same,Population Apoptotic (%),[4],31.52% and 52.43%
same,Population Fragmented Nuclei (%),[4],1.99% and 3.12%
same,Population Healthy Nuclei (%),[4],24.7% and 16.41%
same,Population Hoechst High Intensity Objects (%),[4],0% and 3.76%
same,Population Membrane Permeable-Phenotype (%),[4],0% and 4.76%
same,Population Mitochondria Different-Phenotype (%),[4],56.45% and 23.81%
same,Population Mitotic Cells (%),[4],68.48% and 47.57%
same,Population Normal (%),[4],100% and 96.24%
same,Population Pyknosed Nuclei (%),[4],73.31% and 80.47%
same,Population Tubulin-Different-Phenotype (%),[4],1.61% and 0%
same,Total Cell Count,[4],251 and 133
same,Population Apoptotic (%),[5],20.62% and 21.52%
same,Population Fragmented Nuclei (%),[5],3.28% and 0.63%
same,Population Healthy Nuclei (%),[5],72.22% and 49.69%
same,Population Hoechst High Intensity Objects (%),[5],0.5% and 0%
same,Population Membrane Permeable-Phenotype (%),[5],0.35% and 0%
same,Population Mitotic Cells (%),[5],79.38% and 78.48%
same,Population Normal (%),[5],99.5% and 100%
same,Population Pyknosed Nuclei (%),[5],24.49% and 49.69%
same,Total Cell Count,[5],398 and 159
same,Population Apoptotic (%),[6],54.1% and 46.85%
same,Population Fragmented Nuclei (%),[6],4.95% and 2.36%
same,Population Hoechst High Intensity Objects (%),[6],0.45% and 0.78%
same,Population Membrane Permeable-Phenotype (%),[6],0%
same,Population Mitochondria Different-Phenotype (%),[6],83.15% and 38.46%
same,Population Mitotic Cells (%),[6],45.9% and 53.15%
same,Population Normal (%),[6],99.55% and 99.22%
same,Population Pyknosed Nuclei (%),[6],54.95% and 87.4%
same,Total Cell Count,[6],223 and 128
COc1ccc2nc3ccc(OC)cc3c(SCCCN)c2c1.Cl,Population Apoptotic (%),[1],9.64% and 17.91%
same,Population Fragmented Nuclei (%),[1],1.39% and 4.49%
same,Population Hoechst High Intensity Objects (%),[1],0.55% and 0%
same,Population Membrane Permeable-Phenotype (%),[1],1.06% and 0%
same,Population Mitotic Cells (%),[1],90.36% and 82.09%
same,Population Normal (%),[1],99.45% and 100%
same,Population Pyknosed Nuclei (%),[1],46.24% and 85.9%
same,Population Tubulin-Different-Phenotype (%),[1],5.85% and 13.33%
same,Total Cell Count,[1],361 and 156
same,Population Apoptotic (%),[2],19.66% and 51.55%
same,Population Fragmented Nuclei (%),[2],81.39% and 89.94%
same,Population Healthy Nuclei (%),[2],8.58% and 2.44%
same,Population Hoechst High Intensity Objects (%),[2],3.16% and 0.62%
same,Population Membrane Permeable-Phenotype (%),[2],0% and 3.23%
same,Population Mitochondria Different-Phenotype (%),[2],15% and 9.68%
same,Population Mitotic Cells (%),[2],80.34% and 48.45%
same,Population Normal (%),[2],96.84% and 99.38%
same,Population Pyknosed Nuclei (%),[2],10.03% and 7.63%
same,Population Tubulin-Different-Phenotype (%),[2],31% and 48.39%
same,Total Cell Count,[2],1204 and 1280
same,Population Apoptotic (%),[3],11.89% and 22.43%
same,Population Fragmented Nuclei (%),[3],1.64% and 2.45%
same,Population Healthy Nuclei (%),[3],72.36% and 31.9%
same,Population Hoechst High Intensity Objects (%),[3],0% and 0.61%
same,Population Membrane Permeable-Phenotype (%),[3],1.51% and 3.85%
same,Population Mitochondria Different-Phenotype (%),[3],22.86% and 15.38%
same,Population Mitotic Cells (%),[3],88.11% and 77.57%
same,Population Normal (%),[3],100% and 99.39%
same,Population Pyknosed Nuclei (%),[3],26% and 65.64%
same,Population Tubulin-Different-Phenotype (%),[3],16.33% and 11.54%
same,Population Apoptotic (%),[4],66.98% and 59.74%
same,Population Fragmented Nuclei (%),[4],80.88% and 91.28%
same,Population Healthy Nuclei (%),[4],10.6% and 3.22%
same,Population Hoechst High Intensity Objects (%),[4],1.74% and 0.85%
same,Population Membrane Permeable-Phenotype (%),[4],2.27% and 2.22%
same,Population Mitochondria Different-Phenotype (%),[4],31.06% and 15.56%
same,Population Mitotic Cells (%),[4],33.02% and 40.26%
same,Population Normal (%),[4],98.26% and 99.15%
same,Population Pyknosed Nuclei (%),[4],8.51% and 5.5%
same,Population Tubulin-Different-Phenotype (%),[4],37.88% and 35.56%
same,Total Cell Count,[4],1267 and 1411
same,Population Fragmented Nuclei (%),[5],3.15% and 5.62%
same,Population Healthy Nuclei (%),[5],85.43% and 51.69%
same,Population Hoechst High Intensity Objects (%),[5],0.08% and 0.56%
same,Population Membrane Permeable-Phenotype (%),[5],4.52% and 2.17%
same,Population Mitochondria Different-Phenotype (%),[5],15.94% and 31.52%
same,Population Mitotic Cells (%),[5],95.17% and 75%
same,Population Normal (%),[5],99.92% and 99.44%
same,Population Apoptotic (%),[6],52.58% and 29.51%
same,Population Fragmented Nuclei (%),[6],73.59% and 92.69%
same,Population Hoechst High Intensity Objects (%),[6],4.79% and 2.09%
same,Population Membrane Permeable-Phenotype (%),[6],4.62% and 6.67%
same,Population Mitochondria Different-Phenotype (%),[6],54.23% and 53.33%
same,Population Mitotic Cells (%),[6],47.42% and 70.49%
same,Population Normal (%),[6],95.21% and 97.91%
same,Population Pyknosed Nuclei (%),[6],7.17% and 4.2%
same,Total Cell Count,[6],1420 and 1482
